Source: ChEMBL document CHEMBL1124872, “Guanosine analogues. Synthesis of nucleosides of certain 3-substituted 6-aminopyrazolo[3,4-d]pyrimidin-4(5H)-ones as potential immunotherapeutic agents” (1990)

Columns and labels:
Assay type in all cases: functional
Mus musculus [1] = experiment: In vivo effect of Guanosines on murine NK cell activity at E:T ratio of 50:1
How it was run: (§1)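 Mice dosed ip with 150 mg/kg in 2% aqueous sodium bicarbonate, split as 75 mg/kg b.i.d. for 1 day; controls got 2% sodium bicarbonate alone; groups of two. Spleens taken after 24 h; splenocytes tested ex vivo against 51Cr-labelled YAC-1 T-cell lymphoma targets in a 4 h 51Cr release assay, in triplicate, at two effector:target ratios.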

Mus musculus [2] = experiment: In vivo effect of Guanosines on murin NK cell activity at E:T ratio of 100:1; how it was run: as §1
Semliki Forest virus [3] = experiment: Effect of compound on forest virus infection in mice, Mean survival time through 21 days at 100 mg/kg dose
How it was run: (§2)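 Female Swiss Webster mice, about 20 g, received test compound intraperitoneally in aqueous 2% sodium bicarbonate. The daily dose was split into two halves given 24 h and 18 h before lethal Semliki Forest virus inoculation. Placebo mice got 2% sodium bicarbonate alone (0.1 mL/injection). The read-outs were survivors per group and mean survival time with standard deviation.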

Semliki Forest virus [4] = experiment: Effect of compound on forest virus infection in mice, Mean survival time through 21 days at 200 mg/kg dose; how it was run: as §2
Semliki Forest virus [5] = experiment: Effect of compound on forest virus infection in mice at the dose of 100 mg/kg; Tested over 12 mice; how it was run: as §2
Semliki Forest virus [6] = experiment: Effect of compound on forest virus infection in mice at the dose of 200 mg/kg; Tested over 12 mice; how it was run: as §2
Semliki Forest virus [7] = experiment: Effect of compound on forest virus infection in mice at the dose of 100 mg/kg; tested over 12 mice; how it was run: as §2
Semliki Forest virus [8] = experiment: Effect of compound on forest virus infection in mice at the dose of 200 mg/kg; tested over 12 mice; how it was run: as §2
Mus musculus [9] = experiment: In vivo effect of Guanosines on murine NK cell activity at E:T ratio of 100:1; how it was run: as §1
Semliki Forest virus [10] = experiment: Effect of compound on forest virus infection in mice at the dose of 200 mg/kg; tested over 11 mice; how it was run: as §2

In the case of Nc1nc2c(c(Br)nn2C2O[C@H](CO)[C@@H](O)[C@H]2O)c(=O)[nH]1 (stereo partly drawn), the Cytotoxicity (Mus musculus [1]) is reported as 24.4%, the Cytotoxicity (Mus musculus [2]) is reported as 33.2% and the Mean survival time (Semliki Forest virus [3]) is reported as 9 days. For the same compound, the Mean survival time (Semliki Forest virus [4]) was 9 days, the Survivors / total (Semliki Forest virus [5]) was 11 and the Survivors / total (Semliki Forest virus [6]) was 11.
Compound N=c1[nH]c(=O)c2c(-c3ccccc3)nn(C3O[C@H](CO)[C@@H](O)[C@H]3O)c2[nH]1 (stereo partly drawn) has a Mean survival time (Semliki Forest virus [3]) of 6 days, a Mean survival time (Semliki Forest virus [4]) of 7.2 days and a Survivors / total (Semliki Forest virus [7]) of 1. It also gave a Survivors / total (Semliki Forest virus [8]) of 0.
Nc1nc2c(c(C(=O)O)nn2C2O[C@H](CO)[C@@H](O)[C@H]2O)c(=O)[nH]1 (stereo partly drawn) showed a Mean survival time (Semliki Forest virus [3]) of 6 days, a Mean survival time (Semliki Forest virus [4]) of 6.3 days and a Survivors / total (Semliki Forest virus [7]) of 1. It also gave a Survivors / total (Semliki Forest virus [8]) of 3.
For Nc1nc2c(c(N)nn2C2O[C@H](CO)[C@@H](O)[C@H]2O)c(=O)[nH]1 (stereo partly drawn), the Cytotoxicity (Mus musculus [1]) was 16.8%, the Mean survival time (Semliki Forest virus [3]) was 6.2 days and the Mean survival time (Semliki Forest virus [4]) was 6.8 days. For the same compound, the Survivors / total (Semliki Forest virus [5]) was 1, the Survivors / total (Semliki Forest virus [6]) was 3 and the Cytotoxicity (Mus musculus [9]) was 25%.
Work on COc1nn(C2O[C@H](CO)[C@@H](O)[C@H]2O)c2nc(N)[nH]c(=O)c12 (stereo partly drawn) yielded a Mean survival time (Semliki Forest virus [3]) of 7.8 days, a Mean survival time (Semliki Forest virus [4]) of 8.6 days and a Survivors / total (Semliki Forest virus [5]) of 2. For the same compound, the Survivors / total (Semliki Forest virus [8]) was 2.
Compound Nc1nc2c(c(=O)[nH]1)c(=O)[nH]n2C1O[C@H](CO)[C@@H](O)[C@H]1O (stereo partly drawn) has a Mean survival time (Semliki Forest virus [3]) of 7 days, a Mean survival time (Semliki Forest virus [4]) of 6.9 days and a Survivors / total (Semliki Forest virus [8]) of 0%.
Nc1nc(=O)c2sc(=O)n([C@@H]3O[C@H](CO)[C@@H](O)[C@H]3O)c2[nH]1 [ISATORIBINE] was tested, and the Mean survival time (Semliki Forest virus [3]) was 11.5 days, the Mean survival time (Semliki Forest virus [4]) was >21 days and the Survivors / total (Semliki Forest virus [5]) was 10. For the same compound, the Survivors / total (Semliki Forest virus [6]) was 12.
For Cc1nn(C2O[C@H](CO)[C@@H](O)[C@H]2O)c2nc(N)[nH]c(=O)c12 (stereo partly drawn), the Cytotoxicity (Mus musculus [1]) was 17%, the Mean survival time (Semliki Forest virus [3]) was 8 days and the Mean survival time (Semliki Forest virus [4]) was 6.4 days. It also gave a Survivors / total (Semliki Forest virus [7]) of 8, a Survivors / total (Semliki Forest virus [10]) of 6 and a Cytotoxicity (Mus musculus [9]) of 29.7%.
Nc1nc2c(cnn2C2O[C@H](CO)[C@@H](O)[C@H]2O)c(=O)[nH]1 (stereo partly drawn) was tested, and the Cytotoxicity (Mus musculus [1]) was 26.9%, the Mean survival time (Semliki Forest virus [3]) was 9 days and the Mean survival time (Semliki Forest virus [4]) was > 21 days. It also gave a Survivors / total (Semliki Forest virus [5]) of 9, a Survivors / total (Semliki Forest virus [6]) of 12 and a Cytotoxicity (Mus musculus [9]) of 41.1%.
